Data set [1] has as its system Blood. The data set is described as follows: Biodistribution in Sprague-Dawley rat blood at 1.48 to 2.22 MBq, iv measured at 5 mins by gamma counting analysis. Format: ADME, organism-based. The conditions noted are these: in vivo. A digest of the protocol:
(§1)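 Male Sprague-Dawley rats (250 - 400 g), tail-vein injection of 1.48 - 2.22 MBq radiotracer under 2.5% isoflurane in oxygen; n=4 per time point, euthanized at 5, 30 and 60 min p.i. Brain regions obtained by gross dissection; peripheral tissues collected. Samples weighed, gamma-counted against a diluted-injectate standard; %ID/g calculated.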

In data set [2] the test system is Liver. Kind of data set: Biodistribution in Sprague-Dawley rat liver at 1.48 to 2.22 MBq, iv measured at 5 mins by gamma counting analysis. Format: ADME, organism-based. The conditions noted are these: in vivo. The gist of the method: as §1
Data set [3] deals with Kidney. Kind of data set: Biodistribution in Sprague-Dawley rat kidney at 1.48 to 2.22 MBq, iv measured at 5 mins by gamma counting analysis. Format: ADME, organism-based. To be noted: in vivo. The gist of the method: as §1
In data set [4] the test system is Muscle tissue. The data set is described as follows: Biodistribution in Sprague-Dawley rat muscle at 1.48 to 2.22 MBq, iv measured at 5 mins by gamma counting analysis. Format: ADME, organism-based. To be noted: in vivo. The gist of the method: as §1
The test system of data set [5] is Rattus norvegicus. Kind of data set: Biodistribution in Sprague-Dawley rat fat tissue at 1.48 to 2.22 MBq, iv measured at 5 mins by gamma counting analysis. Format: ADME, organism-based, Adipose tissue. The conditions noted are these: in vivo. A digest of the protocol: as §1
For data set [6], the system named is Bone. Kind of data set: Biodistribution in Sprague-Dawley rat bone at 1.48 to 2.22 MBq, iv measured at 5 mins by gamma counting analysis. Format: ADME, organism-based, Bone element. To be noted: in vivo. A digest of the protocol:
as §1

Data set [7] deals with Brain. Kind of data set: Biodistribution in Sprague-Dawley rat brain at 1.48 to 2.22 MBq, iv measured at 5 mins by gamma counting analysis. The data set is classed as ADME, organism-based. To be noted: in vivo. A digest of the protocol:
as §1

Data set [8] concerns Blood. The data set is described as follows: Biodistribution in Sprague-Dawley rat blood at 1.48 to 2.22 MBq, iv measured at 30 mins by gamma counting analysis. The data set is classed as ADME, organism-based. The conditions noted are these: in vivo, 0.5 h. The gist of the method:
as §1

The subject of data set [9] is Liver. Kind of data set: Biodistribution in Sprague-Dawley rat liver at 1.48 to 2.22 MBq, iv measured at 30 mins by gamma counting analysis. Format: ADME, organism-based. To be noted: in vivo, 0.5 h. A digest of the protocol: as §1
The test system of data set [10] is Kidney. The data set is described as follows: Biodistribution in Sprague-Dawley rat kidney at 1.48 to 2.22 MBq, iv measured at 30 mins by gamma counting analysis. Format: ADME, organism-based. To be noted: in vivo, 0.5 h. A digest of the protocol:
as §1

The test system of data set [11] is Muscle tissue. Kind of data set: Biodistribution in Sprague-Dawley rat muscle at 1.48 to 2.22 MBq, iv measured at 30 mins by gamma counting analysis. The data set is classed as ADME, organism-based. To be noted: in vivo, 0.5 h. The gist of the method: as §1
Data set [12] deals with Rattus norvegicus. The data set is described as follows: Biodistribution in Sprague-Dawley rat fat tissue at 1.48 to 2.22 MBq, iv measured at 30 mins by gamma counting analysis. The conditions noted are these: in vivo, 0.5 h. The data set is classed as ADME, organism-based, Adipose tissue. A digest of the protocol: as §1
The subject of data set [13] is Bone. The data set is described as follows: Biodistribution in Sprague-Dawley rat bone at 1.48 to 2.22 MBq, iv measured at 30 mins by gamma counting analysis. The data set is classed as ADME, organism-based, Bone element. The conditions noted are these: in vivo, 0.5 h. The gist of the method: as §1
The test system of data set [14] is Brain. The data set is described as follows: Biodistribution in Sprague-Dawley rat brain at 1.48 to 2.22 MBq, iv measured at 30 mins by gamma counting analysis. Format: ADME, organism-based. To be noted: in vivo, 0.5 h. A digest of the protocol: as §1
The subject of data set [15] is Blood. Kind of data set: Biodistribution in Sprague-Dawley rat blood at 1.48 to 2.22 MBq, iv measured at 60 mins by gamma counting analysis. The data set is classed as ADME, organism-based. To be noted: in vivo, 1 h. The gist of the method:
as §1

The test system of data set [16] is Liver. The data set is described as follows: Biodistribution in Sprague-Dawley rat liver at 1.48 to 2.22 MBq, iv measured at 60 mins by gamma counting analysis. Format: ADME, organism-based. The conditions noted are these: in vivo, 1 h. The gist of the method: as §1
The subject of data set [17] is Kidney. Kind of data set: Biodistribution in Sprague-Dawley rat kidney at 1.48 to 2.22 MBq, iv measured at 60 mins by gamma counting analysis. The data set is classed as ADME, organism-based. To be noted: in vivo, 1 h. The gist of the method: as §1
The test system of data set [18] is Muscle tissue. The data set is described as follows: Biodistribution in Sprague-Dawley rat muscle at 1.48 to 2.22 MBq, iv measured at 60 mins by gamma counting analysis. The data set is classed as ADME, organism-based. The conditions noted are these: in vivo, 1 h. A digest of the protocol:
as §1

In data set [19] the test system is Rattus norvegicus. The data set is described as follows: Biodistribution in Sprague-Dawley rat fat tissue at 1.48 to 2.22 MBq, iv measured at 60 mins by gamma counting analysis. Format: ADME, organism-based, Adipose tissue. The conditions noted are these: in vivo, 1 h. A digest of the protocol: as §1
For data set [20], the system named is Bone. Kind of data set: Biodistribution in Sprague-Dawley rat bone at 1.48 to 2.22 MBq, iv measured at 60 mins by gamma counting analysis. The data set is classed as ADME, organism-based, Bone element. To be noted: in vivo, 1 h. The gist of the method:
as §1

Data set [21] concerns Brain. The data set is described as follows: Biodistribution in Sprague-Dawley rat brain at 1.48 to 2.22 MBq, iv measured at 60 mins by gamma counting analysis. Format: ADME, organism-based. To be noted: in vivo, 1 h. The gist of the method:
as §1

The test system of another data set is Striatum. The data set is described as follows: Biodistribution in Sprague-Dawley rat striatum at 1.48 to 2.22 MBq, iv measured at 30 mins by gamma counting analysis. Format: ADME, organism-based. To be noted: in vivo, 0.5 h. A digest of the protocol: as §1
Data set [22] is described as follows: Ratio of drug level in striatum to cerebellum in Sprague-Dawley rat at 1.48 to 2.22 MBq, iv measured at 5 to 30 mins by gamma counting analysis. Format: ADME, organism-based. To be noted: in vivo. The gist of the method: (§2)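 Striatum, cerebellum and cortex obtained by gross dissection from Sprague-Dawley rats (250 - 400 g, n=4 per time point) after tail-vein injection of 1.48 - 2.22 MBq under isoflurane anesthesia. Tissues weighed and gamma-counted with an injectate standard to give %ID/g; ratios taken from striatal versus non-target uptake.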

Another data set has as its system Nucleic Acid. The data set is described as follows: Ratio of drug level in striatum to cortex in Sprague-Dawley rat at 1.48 to 2.22 MBq, iv measured at 5 to 30 mins by gamma counting analysis. Format: ADME, organism-based. The conditions noted are these: in vivo. The gist of the method: as §2

Consider three molecules from ChEMBL document CHEMBL3627597, “Synthesis of Fluorine-Containing Phosphodiesterase 10A (PDE10A) Inhibitors and the In Vivo Evaluation of F-18 Labeled PDE10A PET Tracers in Rodent and Nonhuman Primate” (J Med Chem, 2015).

Turning to `Cn1cc(-c2ccncc2)c(-c2ccc(OCc3cc(C[18F])c4ccccc4n3)cc2)n1`, the Drug uptake with Blood [1] worked out at 0.471 % ID/g; in the data set with Liver [2], 10.16 % ID/g; with Kidney [3], 1.799 % ID/g; in the data set with Muscle tissue [4], 0.227 % ID/g; with Rattus norvegicus [5], 0.343 % ID/g; in the data set with Bone [6], 0.421 % ID/g. In addition, the Drug uptake with Brain [7] is on record as 0.128 % ID/g; with Blood [8] it was 0.416 % ID/g; in the data set with Liver [9], 4.01 % ID/g; in the data set on Kidney [10], 1.351 % ID/g; in the data set with Muscle tissue [11], 0.174 % ID/g; in the data set with Rattus norvegicus [12], 0.352 % ID/g. Moreover, the Drug uptake with Bone [13] is given as 4.055 % ID/g; in the data set with Brain [14], 0.094 % ID/g; in the data set on Blood [15], 0.201 % ID/g; in the data set with Liver [16] it was 3.1 % ID/g; with Kidney [17], 0.573 % ID/g; in the data set with Muscle tissue [18], 0.107 % ID/g. For the same molecule, the Drug uptake with Rattus norvegicus [19] is 0.222 % ID/g; in the data set on Bone [20] it was 5.62 % ID/g; in the data set with Brain [21] it was 0.069 % ID/g; in the data set on Striatum, “Active”. Besides, the Ratio (in data set [22]; in the data set with Nucleic Acid) was above 2 in each case.
As to `Cn1cc(-c2ccncc2)c(-c2ccc(OCc3cc(CCC[18F])c4ccccc4n3)cc2)n1`, the Drug uptake with Blood [1] worked out at 0.459 % ID/g; with Liver [2] it was 9.99 % ID/g; in the data set on Kidney [3] it was 2.471 % ID/g; in the data set on Muscle tissue [4], 0.223 % ID/g; in the data set with Rattus norvegicus [5], 0.22 % ID/g; with Bone [6] it was 0.222 % ID/g. Also, the Drug uptake with Brain [7] was 0.114 % ID/g; with Blood [8], 0.345 % ID/g; in the data set on Liver [9], 5.67 % ID/g; with Kidney [10] it was 1.364 % ID/g; in the data set on Muscle tissue [11], 0.178 % ID/g; in the data set on Rattus norvegicus [12] it was 0.491 % ID/g. In addition, the Drug uptake with Bone [13] was 1.418 % ID/g; in the data set on Brain [14] it was 0.046 % ID/g; in the data set with Blood [15], 0.345 % ID/g; in the data set with Liver [16], 6.79 % ID/g; in the data set with Kidney [17], 1.216 % ID/g; in the data set on Muscle tissue [18], 0.103 % ID/g. In addition, the Drug uptake with Rattus norvegicus [19] is listed as 0.368 % ID/g; in the data set on Bone [20], 2.037 % ID/g; in the data set on Brain [21] it was 0.026 % ID/g; in the data set on Striatum it was “Active”. For the same molecule, the Ratio (in data set [22]; in the data set on Nucleic Acid) was above 2 each time.
Consider `Cn1cc(-c2ccncc2)c(-c2ccc(OCc3cc([18F])c4ccccc4n3)cc2)n1`, for which the Drug uptake in the data set on Blood [1] is 0.353 % ID/g; in the data set with Liver [2] it was 6.87 % ID/g; in the data set with Kidney [3], 1.887 % ID/g; with Muscle tissue [4], 0.339 % ID/g; in the data set with Rattus norvegicus [5] it was 0.404 % ID/g; in the data set with Bone [6], 0.522 % ID/g. Besides, the Drug uptake in the data set on Brain [7] came out at 0.41 % ID/g; in the data set with Blood [8], 0.376 % ID/g; in the data set with Liver [9], 3 % ID/g; in the data set on Kidney [10], 1.034 % ID/g; in the data set with Muscle tissue [11], 0.236 % ID/g; with Rattus norvegicus [12], 0.576 % ID/g. Also, the Drug uptake was determined as 4.035 % ID/g with Bone [13]; 0.191 % ID/g in the data set with Brain [14]; 0.15 % ID/g with Blood [15]; 1.6 % ID/g in the data set on Liver [16]; 0.533 % ID/g in the data set on Kidney [17]; 0.092 % ID/g in the data set with Muscle tissue [18]. Moreover, the Drug uptake is on record as 0.477 % ID/g in the data set on Rattus norvegicus [19], 6.3 % ID/g in the data set on Bone [20], 0.125 % ID/g in the data set on Brain [21] and “Active” in the data set with Striatum. The Ratio (in data set [22]; in the data set on Nucleic Acid) was above 2 throughout.
